pEC50: −log10 of the molar value. One block for each compound: values may come before it. Activity calls are given as the source filed them. The calls are words filed in the database; no cut-off is given here.
Assays:
[1] = target: T1, Peroxisome proliferator-activated receptor alpha (Homo sapiens, UniProt Q07869); experiment: Agonist activity at human PPARalpha transfected in human HepG2 cells incubated for 18 hrs by Renilla/Firefly dual-luciferase reporter assay; format: cell-based
T1 sequence (Q07869 whole entry): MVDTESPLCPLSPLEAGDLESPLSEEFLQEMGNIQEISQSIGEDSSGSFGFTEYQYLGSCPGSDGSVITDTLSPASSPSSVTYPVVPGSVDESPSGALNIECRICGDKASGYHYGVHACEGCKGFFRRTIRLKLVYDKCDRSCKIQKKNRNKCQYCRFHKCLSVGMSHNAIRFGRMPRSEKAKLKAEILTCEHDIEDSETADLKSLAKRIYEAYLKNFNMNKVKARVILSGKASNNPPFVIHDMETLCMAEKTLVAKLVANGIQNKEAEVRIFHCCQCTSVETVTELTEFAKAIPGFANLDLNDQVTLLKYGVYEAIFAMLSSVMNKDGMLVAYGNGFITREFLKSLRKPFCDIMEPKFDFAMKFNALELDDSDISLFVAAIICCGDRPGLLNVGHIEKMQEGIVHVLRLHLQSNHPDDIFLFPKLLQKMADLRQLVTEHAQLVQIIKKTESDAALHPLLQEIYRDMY

[2] = Cmax in Sprague-Dawley rat at 3 mg/kg, po measured for 24 hrs by LC-MS/MS analysis; format: ADME, organism-based; set-up: route oral, dose 3 mg/kg, time 24 hrs; details: in vivo
Outline: (§1)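 Male SD rats (eight weeks old at purchase) dosed orally at 3 mg/kg. Plasma profile followed over 0–24 h to derive AUC0–24h, Cmax, CL and T1/2. Values are mean SD of four rats.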

[3] = Toxicity in ob/ob mouse assessed as weight gain at 20 mg/kg, po administered once daily for 30 days and measured every 5 days; format: organism-based; details: in vivo, 720 h, time 30 day
Outline: (§2)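 Food and water intake measured daily and body weight every 5 days. n = 6, mean SD; Student's t-test vs vehicle, with one-way ANOVA/Tukey.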

[4] = Half-life in Sprague-Dawley rat at 3 mg/kg, po measured for 24 hrs by LC-MS/MS analysis; format: ADME, organism-based; details: in vivo; outline: as §1
[5] = Clearance in Sprague-Dawley rat at 3 mg/kg, po measured for 24 hrs by LC-MS/MS analysis; format: ADME, organism-based; details: in vivo; outline: as §1
[6] = AUC (0 to 24 hrs) in Sprague-Dawley rat at 3 mg/kg, po measured after 24 hrs by LC-MS/MS analysis; format: ADME, organism-based; set-up: route oral, time 24 hrs, dose 3 mg/kg; details: in vivo; outline: as §1
[7] = target: T2, Peroxisome proliferator-activated receptor delta (Homo sapiens, UniProt Q03181); experiment: Agonist activity at human PPARdelta transfected in human HEK293 cells incubated for 18 hrs by Renilla/Firefly dual-luciferase reporter assay; format: cell-based
T2 sequence (Q03181 whole entry): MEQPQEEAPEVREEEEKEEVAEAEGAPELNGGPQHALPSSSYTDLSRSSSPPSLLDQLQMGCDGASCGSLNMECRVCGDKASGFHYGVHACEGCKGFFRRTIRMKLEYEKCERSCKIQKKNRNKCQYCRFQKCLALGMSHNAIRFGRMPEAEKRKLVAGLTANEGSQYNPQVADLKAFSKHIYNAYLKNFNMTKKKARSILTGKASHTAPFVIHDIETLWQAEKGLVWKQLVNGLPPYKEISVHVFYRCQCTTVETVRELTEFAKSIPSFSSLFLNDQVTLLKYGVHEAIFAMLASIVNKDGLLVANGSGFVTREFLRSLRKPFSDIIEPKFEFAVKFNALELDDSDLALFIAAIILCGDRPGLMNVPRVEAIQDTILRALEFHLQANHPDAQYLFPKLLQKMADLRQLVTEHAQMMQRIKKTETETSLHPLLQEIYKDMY

[8] = target: T3, Peroxisome proliferator-activated receptor gamma (Homo sapiens, UniProt P37231); experiment: Agonist activity at human PPARgamma transfected in human HEK293 cells incubated for 18 hrs by Renilla/Firefly dual-luciferase reporter assay; format: cell-based
T3 sequence (P37231 whole entry): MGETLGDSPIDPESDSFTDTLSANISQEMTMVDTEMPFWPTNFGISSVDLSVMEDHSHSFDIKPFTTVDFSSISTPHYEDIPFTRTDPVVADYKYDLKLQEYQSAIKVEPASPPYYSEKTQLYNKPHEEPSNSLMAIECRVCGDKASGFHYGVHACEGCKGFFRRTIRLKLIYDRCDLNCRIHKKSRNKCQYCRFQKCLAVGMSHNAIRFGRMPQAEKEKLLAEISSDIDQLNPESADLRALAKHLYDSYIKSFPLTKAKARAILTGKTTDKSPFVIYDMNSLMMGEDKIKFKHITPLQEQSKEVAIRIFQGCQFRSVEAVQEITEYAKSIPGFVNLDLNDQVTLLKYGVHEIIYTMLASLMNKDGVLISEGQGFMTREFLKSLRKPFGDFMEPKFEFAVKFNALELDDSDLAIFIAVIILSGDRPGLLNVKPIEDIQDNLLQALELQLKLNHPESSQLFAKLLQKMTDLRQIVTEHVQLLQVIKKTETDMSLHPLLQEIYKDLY

[9] = species on record: Mus musculus; details: dose 10.0 mg/kg, time 30.0 day
[10] = species on record: Mus musculus; details: dose 10.0 mg/kg, time 30.0 day; remark: listed apart in the source
[11] = Toxicity in ob/ob mouse assessed as weight gain at 10 mg/kg, po administered once daily for 30 days and measured every 5 days; format: organism-based; details: in vivo, 720 h, time 30 day; outline: as §2
[12] = species on record: Mus musculus; details: dose 10.0 mg/kg, time 30.0 day; remark: listed apart in the source
[13] = species on record: Mus musculus; details: dose 10.0 mg/kg, time 30.0 day; remark: listed apart in the source
[14] = Induction of hepatic steatosis in ob/ob mouse at 10 mg/kg, po administered once daily for 30 days by hematoxylin-eosin staining based histopathological analysis; format: organism-based; details: in vivo, 720 h, time 30 day
Outline: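 Liver sections were stained with hematoxylin-eosin and viewed at 400× for steatosis and ballooning, with normal controls included.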

[15] = species on record: Mus musculus; details: dose 10.0 mg/kg, time 30.0 day; remark: listed apart in the source
[16] = species on record: Mus musculus; details: dose 10.0 mg/kg, time 30.0 day; remark: listed apart in the source

pEC50 [1]: < 5.00
SMILES: Cc1cc(/C=C2\Oc3cc(OCC(C)C)ccc3C2=O)cc(C)c1OCC(=O)O

pEC50 [1]: < 5.00
SMILES: CCCOc1ccc2c(c1)O/C(=C\c1cc(C)c(OCC(=O)O)c(C)c1)C2=O

pEC50 [1]: 5.33
SMILES: CCOc1ccc2c(c1)O/C(=C\c1cc(C)c(OC(C)(C)C(=O)O)c(C)c1)C2=O

Cmax [2]: 8670 ng/mL
half-life [4]: 3.85 h
CL/F [5]: 0.351 mL/min/kg
AUC(0-t) at 24 h [6]: 51100 ng·h/mL
SMILES: Cc1cc(/C=C2\Oc3cc(OCC4CC4)ccc3C2=O)cc(C)c1OC(C)(C)C(=O)O
Activity [3]: Non-Toxic

pEC50 [1]: < 5.00
SMILES: Cc1cc(/C=C2\Oc3cc(OCC4CC4)ccc3C2=O)cc(C)c1OCC(=O)O

pEC50 [1]: < 5.00
SMILES: CCOc1ccc2c(c1)O/C(=C\c1cc(C)c(OCC(=O)O)c(C)c1)C2=O

pEC50 [1]: 5.43
SMILES: COc1ccc2c(c1)O/C(=C\c1cc(C)c(OC(C)(C)C(=O)O)c(C)c1)C2=O

pEC50 [1]: 5.11
SMILES: Cc1cc(/C=C2\Oc3cc(OCCC(C)C)ccc3C2=O)cc(C)c1OC(C)(C)C(=O)O

pEC50 [1]: < 5.00
pEC50 [7]: 5.49
SMILES: COc1ccc2c(c1)O/C(=C\c1cc(C)c(OCC(=O)O)c(C)c1)C2=O

pEC50 [1]: 5.16
SMILES: CCCOc1ccc2c(c1)O/C(=C\c1cc(C)c(OC(C)(C)C(=O)O)c(C)c1)C2=O

pEC50 [8]: 5.40
pEC50 [1]: 6.43
SMILES: CSc1ccc(C(=O)/C=C/c2cc(C)c(OC(C)(C)C(=O)O)c(C)c2)cc1 [ELAFIBRANOR]

SMILES: CN(CCOc1ccc(CC2SC(=O)NC2=O)cc1)c1ccccn1 (stereo not given) [ROSIGLITAZONE]
inhibition [9]: inactive
inhibition [10]: inactive
Activity [11]: Toxic
inhibition [12]: inactive
inhibition [13]: inactive
Activity [14]: Toxic
inhibition [15]: inactive
inhibition [16]: inactive
